Data as given in ChEMBL document CHEMBL1817667, “Synthesis and antimicrobial properties of some new thiazolyl coumarin derivatives” (2011).
Converted amounts (≈) assume the structure as drawn.

What was measured:
Type in all cases: functional
Haemophilus influenzae = test: Antibacterial activity against Haemophilus influenzae ATCC 10211 after 24 hrs by MTT assay
Summary of the method: (§1)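 Broth microdilution. Inocula were grown in Mueller-Hinton broth from subcultures on nutrient agar (37 °C, 48 h) and set to McFarland 0.5. Compounds in DMSO were diluted with water, then two-fold serially from 3.91 to 250 µg/mL. Gentamicin and tetracycline served as positive controls and DMSO as negative. Plates ran 37 °C for 24 h, then MTT (0.2 mg/mL) for 30 min. MIC was the lowest concentration preventing the yellow-to-purple change.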

Candida albicans = test: Antifungal activity against Candida albicans ATCC 10231 after 24 hrs by MTT assay; details: ATCC 10231, 24 h; summary of the method: as §1
Staphylococcus aureus = test: Antibacterial activity against Staphylococcus aureus ATCC 25923 after 24 hrs by MTT assay; details: ATCC 25923, 24 h; summary of the method: as §1
Streptococcus pyogenes = test: Antibacterial activity against Streptococcus pyogenes ATCC 19615 after 24 hrs by MTT assay; details: ATCC 19615, 24 h; summary of the method: as §1
[1] = test system: Mycobacterium tuberculosis; test: Antibacterial activity against Mycobacterium tuberculosis H37Rv ATCC 27294 after 5 days by MTT assay; details: H37Rv ATCC 27294, 120 h
Summary of the method: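 Inoculum from log-phase culture in Middlebrook 7H9 with ADC, set to McFarland no. 1 (approximately 3×10^7 CFU/mL), then diluted 1:20 in 7H9-OADC. Compounds in DMSO/water, two-fold series 3.91–250 μg/mL, tested in triplicate. Isoniazid positive control, drug-free growth wells. Incubated 37 °C, 8% CO₂. MTT–Tween 80 added to a control well; once purple, added to all wells. MIC read next day.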

For GENTAMICIN, the MIC (Haemophilus influenzae) was 13 µM.
`O=c1oc2ccccc2cc1-c1csc(N/N=C\c2cc(Br)ccc2O)n1` gave an MIC (Haemophilus influenzae; ATCC 10211, 24 h) of 17 µM (≈ 7.52 µg/mL), an MIC (Candida albicans) of 35 µM (≈ 15.5 µg/mL) and an MIC (Staphylococcus aureus) of 35 µM (≈ 15.5 µg/mL). The MIC (Streptococcus pyogenes) was 17 µM (≈ 7.52 µg/mL) and the MIC [1] was 17 µM (≈ 7.52 µg/mL).
With `O=c1oc2ccccc2cc1-c1csc(N/N=C\c2ccccc2O)n1` the MIC (Haemophilus influenzae; ATCC 10211, 24 h) was 43 µM (≈ 15.6 µg/mL), the MIC (Candida albicans) was 86 µM (≈ 31.3 µg/mL) and the MIC (Staphylococcus aureus) was 172 µM (≈ 62.5 µg/mL). The MIC (Streptococcus pyogenes) was 344 µM (≈ 125 µg/mL) and the MIC [1] was 43 µM (≈ 15.6 µg/mL).
`O=c1oc2ccccc2cc1-c1csc(N/N=C\c2c(O)ccc3ccccc23)n1` showed an MIC (Haemophilus influenzae; ATCC 10211, 24 h) of 151 µM (≈ 62.4 µg/mL), an MIC (Candida albicans) of 151 µM (≈ 62.4 µg/mL) and an MIC (Staphylococcus aureus) of 75 µM (≈ 31 µg/mL). The MIC (Streptococcus pyogenes) was 75 µM (≈ 31 µg/mL) and the MIC [1] was 75 µM (≈ 31 µg/mL).
Molecule `OC(Cn1cncn1)(Cn1cncn1)c1ccc(F)cc1F` [FLUCONAZOLE] has an MIC (Candida albicans) of 10 µM (≈ 3.06 µg/mL).
`C/C(=N/Nc1nc(-c2cc3ccccc3oc2=O)cs1)c1cc2ccc(O)cc2oc1=O` showed an MIC (Haemophilus influenzae; ATCC 10211, 24 h) of 35 µM (≈ 15.6 µg/mL), an MIC (Candida albicans) of 140 µM (≈ 62.4 µg/mL) and an MIC (Staphylococcus aureus) of 17 µM (≈ 7.57 µg/mL). The MIC (Streptococcus pyogenes) was 72 µM (≈ 32.1 µg/mL) and the MIC [1] was 17 µM (≈ 7.57 µg/mL).
In the case of `O=c1oc2ccccc2cc1-c1csc(N/N=C\c2ccc(O)cc2O)n1`, the MIC (Haemophilus influenzae; ATCC 10211, 24 h) is reported as 329 µM (≈ 125 µg/mL), the MIC (Candida albicans) is reported as 165 µM (≈ 62.6 µg/mL) and the MIC (Staphylococcus aureus) is reported as 82 µM (≈ 31.1 µg/mL). The MIC (Streptococcus pyogenes) was 329 µM (≈ 125 µg/mL) and the MIC [1] was 329 µM (≈ 125 µg/mL).
`COc1cccc(/C=N\Nc2nc(-c3cc4ccccc4oc3=O)cs2)c1O` was tested, and the MIC (Haemophilus influenzae; ATCC 10211, 24 h) was 79 µM (≈ 31.1 µg/mL), the MIC (Candida albicans) was 79 µM (≈ 31.1 µg/mL) and the MIC (Staphylococcus aureus) was 159 µM (≈ 62.6 µg/mL). It also gave an MIC (Streptococcus pyogenes) of 159 µM (≈ 62.6 µg/mL) and an MIC [1] of 79 µM (≈ 31.1 µg/mL).
Work on `O=c1oc2ccccc2cc1-c1csc(NN=C(c2ccccc2)c2ccccc2)n1` yielded an MIC (Haemophilus influenzae; ATCC 10211, 24 h) of 147 µM (≈ 62.3 µg/mL), an MIC (Candida albicans) of 147 µM (≈ 62.3 µg/mL) and an MIC (Staphylococcus aureus) of 295 µM (≈ 125 µg/mL). The MIC (Streptococcus pyogenes) was 295 µM (≈ 125 µg/mL) and the MIC [1] was 147 µM (≈ 62.3 µg/mL).
Work on `O=c1oc2ccccc2cc1-c1csc(N/N=C\c2cccc3ccccc23)n1` yielded an MIC (Haemophilus influenzae; ATCC 10211, 24 h) of 314 µM (≈ 125 µg/mL), an MIC (Candida albicans) of 157 µM (≈ 62.4 µg/mL) and an MIC (Staphylococcus aureus) of 157 µM (≈ 62.4 µg/mL). The MIC (Streptococcus pyogenes) was 314 µM (≈ 125 µg/mL) and the MIC [1] was 157 µM (≈ 62.4 µg/mL).
For `C/C(=N\Nc1nc(-c2cc3ccccc3oc2=O)cs1)c1ccc(O)cc1`, the MIC (Haemophilus influenzae; ATCC 10211, 24 h) was 331 µM (≈ 125 µg/mL), the MIC (Candida albicans) was 331 µM (≈ 125 µg/mL) and the MIC (Staphylococcus aureus) was 165 µM (≈ 62.3 µg/mL). For the same molecule, the MIC (Streptococcus pyogenes) was 165 µM (≈ 62.3 µg/mL) and the MIC [1] was over 663 µM.
Work on `O=c1oc2ccccc2cc1-c1csc(N/N=C\c2cccc(O)c2)n1` yielded an MIC (Haemophilus influenzae; ATCC 10211, 24 h) of 172 µM (≈ 62.5 µg/mL), an MIC (Candida albicans) of 172 µM (≈ 62.5 µg/mL) and an MIC (Staphylococcus aureus) of 172 µM (≈ 62.5 µg/mL). The MIC (Streptococcus pyogenes) was 344 µM (≈ 125 µg/mL) and the MIC [1] was 172 µM (≈ 62.5 µg/mL).
`C/C(=N/Nc1nc(-c2cc3ccccc3oc2=O)cs1)c1cc2cc(Br)ccc2oc1=O` gave an MIC (Haemophilus influenzae; ATCC 10211, 24 h) of 15 µM (≈ 7.63 µg/mL), an MIC (Candida albicans) of 31 µM (≈ 15.8 µg/mL) and an MIC (Staphylococcus aureus) of 62 µM (≈ 31.5 µg/mL). It also gave an MIC (Streptococcus pyogenes) of 62 µM (≈ 31.5 µg/mL) and an MIC [1] of 15 µM (≈ 7.63 µg/mL).
In the case of `CN(C)[C@@H]1C(O)=C(C(N)=O)C(=O)[C@@]2(O)C(O)=C3C(=O)c4c(O)cccc4[C@@](C)(O)[C@H]3C[C@@H]12` [TETRACYCLINE], the MIC (Haemophilus influenzae; ATCC 10211, 24 h) is reported as 35 µM (≈ 15.6 µg/mL), the MIC (Staphylococcus aureus) is reported as 70 µM (≈ 31.1 µg/mL) and the MIC (Streptococcus pyogenes) is reported as 14 µM (≈ 6.22 µg/mL).
For `NNC(=O)c1ccncc1` [ISONIAZID], the MIC [1] was 1.3 µM (≈ 0.178 µg/mL).
Molecule `O=c1oc2ccccc2cc1-c1csc(N/N=C\c2ccc(O)cc2)n1` has an MIC (Haemophilus influenzae; ATCC 10211, 24 h) of 344 µM (≈ 125 µg/mL), an MIC (Candida albicans) of 172 µM (≈ 62.5 µg/mL) and an MIC (Staphylococcus aureus) of 344 µM (≈ 125 µg/mL). For the same molecule, the MIC (Streptococcus pyogenes) was 172 µM (≈ 62.5 µg/mL) and the MIC [1] was 344 µM (≈ 125 µg/mL).
